The text below walks through data of paper PMC4698184 (Antiviral Research, 2015).

For one data set, the system named is EV-D68. As to the kind of experiment: Cell-based inhibition assay. Conditions: Enterovirus D, EVD68, WI-38, read-out: EC50 EV-D68. Put shortly:
(§1)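 WI-38 cells, confluent or semi-confluent, at 37 °C were infected at MOI 0.05 for 1 h. Inoculum was then replaced with medium containing test compound (up to 100 μM) or DMSO (<0.1%). Cells were incubated up to 168 h, until 80–90% CPE. Virus yield was titrated by TCID50 (Reed–Muench), and EC50 was derived by curve fitting.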

A further data set relates to HRV51. As to the kind of experiment: Cell-based inhibition assay. As to conditions: Human rhinovirus sp., HRV51, WI-38, read-out: EC50 HRV51. Put shortly: as §1
A further data set deals with HRV1B. As to the kind of experiment: Cell-based inhibition assay. As to conditions: Human rhinovirus sp., WI-38, read-out: EC50 HRV1B. The essentials:
as §1

For data set [1] the following is noted: cited from earlier work.
In the next data set the test system is HRV strains. As to conditions: read-out: EC50 against HRV strains; ref Patick et al., 2005; cited from earlier work.
For data set [2] the following is noted: ref Dragovich et al., 1999; cited from earlier work.

A word on the EC50: it is the concentration giving half of the maximal effect.

Consider `Cc1cc(CCCOc2c(C)cc(-c3noc(C(F)(F)F)n3)cc2C)on1` [Plecornaril, Pleconaril], for which the EC50 stood at 0.6 ± 0.14 µM with EV-D68, 0.07 ± 0.02 µM in the data set with HRV51 and 0.27 ± 0.18 µM in the data set on HRV1B.
Regarding `C#CC[C@@H](C(=O)N[C@H](/C=C/C(=O)OCC)C[C@@H]1CCNC1=O)n1cccc(NC(=O)c2cc(C)on2)c1=O` [Compound 1 (Patick et al., 2005)], in data set [1] (ref Patick et al., 2005), the oral availability result is “orally available”. For the same compound, the EC50 in the data set with HRV strains was less than 0.1 µM.
For the compound `CCOC(=O)/C=C/[C@H](C[C@@H]1CCNC1=O)NC(=O)[C@@H](CC(=O)[C@@H](NC(=O)c1cc(C)on1)C(C)C)Cc1ccc(F)cc1` [AG7088], the oral bioavailability entry in data set [1] (ref Dragovich et al., 1999) is recorded as “low oral bioavailability”. In addition, the values for the EC50 with EV-D68, in the data set on HRV51 and in the data set with HRV1B were 0.01 ± 0.003 µM, 0.05 ± 0.03 µM and 0.02 ± 0.01 µM, respectively. Besides, in data set [2], the aqueous solubility entry is “poor aqueous solubility”.
